rRNA inh HTS = inhibitors of bacterial rRNA selective over humanized ribosomes | E. coli WT GFP vs humanized-ribosome RFP mutants, fluorescence, 24 h; active compounds read low; DMSO median 0, no signal -100 | GFP signal change (wild-type ribosome), % (concentration not given with the values) | actives 1.6% (n = 350,000);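 active = significant combined selectivity score with lowered wild-type GFP, culture density cut under 30%, mutant RFP and density less affected; inactive = any of these conditions unmet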
HIV Env fusion = HIV envelope-mediated fusion inhibition; HeLa-JRFL Env/CEM21 cell fusion, luciferase; inhibition, % at 12.3 µM; actives 1.1% (n = 360,000);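 active = mean replicate inhibition score of at least 50 and every replicate individually at or above 50; inconclusive = only one of the two criteria met; inactive = mean below 50 and not all replicates reaching 50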;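 note: 0% = plate neutral controls and 100% = maraviroc near 300 nM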
F508del corr = CFTR F508del correction in bronchial cells | CFBE cells, YFP halide quenching; stimulated with forskolin plus potentiator P3; % fluorescence drop versus neutral controls | activity (quench increase), % at 7.58 µM | actives 0.36% (n = 350,000) | AID 720511;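 active = mean added fluorescence quench of at least 8% versus neutral control, with both replicates also reaching 8%; inconclusive = only one of the mean or replicate conditions met; inactive = mean below 8% and not both replicates reaching 8%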;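 note: cells transiently co-express mutant CFTR-F508del with the halide-sensitive YFP; corrector assay measuring rescue of mutant channel to the surface after 24 h compound exposure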
Cneo AK release = causes C. neoformans cell lysis; lysis activity, % at 15 µM; adenylate kinase release luminescence, 4 h; normalised: neutral wells 0, clomiphene wells 100; actives 0.2% (n = 360,000);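 active = mean lysis activity across replicates of at least 80%, whatever share of replicates individually reach that level; inactive = mean lysis activity below 80%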
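Assay system: log-phase C. neoformans yeast / Quantity: yeast cell density of 5 × 10^6 cells/mL / Medium: fresh YPD growth medium / Compound: single dose / Timing: static 4 h at 37 °C with compound, 1 h detection / Measured by: adenylate kinase release luminescence / Read-out: lysis from increased AK signal / Benchmarks: Clomiphene as positive lysis control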
INS-1E GSIS act = GLuc luminescence reporter in INS-1E cells, primary screen for activators of glucose-dependent secretion of insulin. INS-1E GLuc reporter insulin secretion, 2-3 h. activation, % at 16.6 µM. actives 0.61% (n = 370,000). AID 743287;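 active = lowest replicate activation of at least 40%, so every replicate reaches that level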;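 note: 0% = median of neutral control wells and 100% = median of IBMX positive control wells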
miR122 inh = inhibitors of miR-122 in Huh7 cells | Huh7 miR-122 Renilla luciferase sensor, 48 h; neutral wells = 0, positive control = 100 | activation (reporter increase), % at 12.5 µM | actives 0.3% (n = 340,000) | AID 602342;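 active = mean replicate activation score at least 90 and every replicate individually at or above 90; inconclusive = only one of the two criteria met; inactive = neither criterion met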;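 note: higher luciferase means less miR-122 activity so hits act as miR-122 inhibitors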
* = called active by the depositor; i = inactive; ? = inconclusive; . = no result shown; ! = not confirmed by another sample; [ ] = another dose, or the depositor's remark. Rows were chosen to be rich in hits. Some 3.1% of all compounds tested hit in one or more screens of this group.

SMILES	rRNA inh HTS	HIV Env fusion	F508del corr	Cneo AK release	INS-1E GSIS act	miR122 inh
COc1ccc(S(=O)(=O)N(C)C[C@@H]2Oc3cc(Br)ccc3S(=O)(=O)N([C@H](C)CO)C[C@@H]2C)cc1	-4	57*!	0	-1	-19	9
CCOc1ccc(C(=O)NCC(=O)NNC(=O)c2cc(C)oc2C)cc1OCC	14	-14	16*	0	-2	0
COc1ccc(C)c2sc(N(CCCN(C)C)C(=O)c3ccc(S(=O)(=O)N4CCc5ccccc5C4)cc3)nc12	-41	92*	5	12	189*	-21
Cc1ccc(C2(C)NC(=O)N(CC(=O)Nc3nc(-c4ccccn4)cs3)C2=O)cc1 (stereo not given)	-41	4	10.0*	3	-12	9
COc1ccc(C(=O)Nc2ccccc2C(=O)Nc2ccncc2)cc1	-9	-32	0	-11	45*	-1
CCN(c1cccc(C)c1)S(=O)(=O)c1ccc(-c2cc(C)no2)s1	-3	7	9.2*	14	13	73
Nc1c(-c2ccccc2)nc2ncccn12	.	-2	3	.	49*	.
Nc1cc(=O)[nH]c(SCCSc2ccccc2F)n1	-8	45	-1	5	29	.
O=S(=O)(NCC[C@@H]1CC[C@H](NS(=O)(=O)c2ccccc2Cl)[C@H](CO)O1)c1ccc(Cl)cc1	-7	50[16.7 µM]	1	8	-13	.
CN(C)CCCN(C(=O)c1ccc(S(=O)(=O)N2CCc3ccccc32)cc1)c1nc2c(Cl)cccc2s1	-40*	-7	2	5	-37	4
CCC(=O)N1CC2(C1)[C@H](c1ccc(-c3ccc(F)cc3)cc1)[C@H](CO)N2S(C)(=O)=O	-3	.	2	.	-8	.
O=C(CSCc1nc2ccccc2[nH]1)Nc1ccc(Oc2ccccc2)cc1	.	18	.	.	-31	.
CCOc1cc(C(=O)O/N=C(\N)c2ccccn2)cc(OCC)c1OCC	-2	-5	2	-2	15	-1
Cc1ccc(S(=O)(=O)N(C)C[C@H]2Oc3cc(C#CC4CCCC4)ccc3S(=O)(=O)N([C@H](C)CO)C[C@H]2C)cc1	7	7	-3	2	-3	82
O=C(CCNC(=O)c1ccco1)Nc1nc(-c2ccccc2)cs1	-30	?	8.8*	-8	.	0
N#C/C(=C(/O)CCl)c1nc2ccccc2[nH]1	-16*	5	3	.	0	.
Cc1cccc(N(C)S(=O)(=O)c2ccc(-c3cc(C)no3)s2)c1	-31	-384	12*	0	.	34
CC(=O)C1=C(S(=O)(=O)c2ccc(C)cc2)CS(=O)(=O)C1	14	-41	-1	.	124*	.
CCCNC(=O)N1C[C@H](C)[C@@H](OC)CN(C)C(=O)c2cc(NC(C)=O)ccc2OC[C@@H]1C	2	.	3	0	3	1[16.7 µM]
Cn1nnnc1Sc1ncnc2scc(-c3ccc(Br)cc3)c12	-37	-6	-4	-2	22	-13
N#C[C@@H]1[C@H](c2ccccc2-c2ccccc2)[C@H](CO)N1C(=O)NC1CCCCC1	-4	.	-1	.	-9	.
CN(C)Cc1cn(CC[C@H]2CC[C@H](NS(=O)(=O)c3ccc(-c4ccccc4)cc3)[C@@H](CO)O2)nn1	-2	2[16.7 µM]	4	2	3	-18[16.7 µM]
CCC(=O)Nc1ccc2c(c1)C(=O)N(C)[C@H]1CC[C@H](CC(=O)NCCc3ccccc3)O[C@@H]1CO2	.	0[16.7 µM]	0	59	8	14[16.7 µM]
CC(=O)N(C)C[C@H]1Oc2cc(-c3ccc(C#N)cc3)ccc2S(=O)(=O)N([C@H](C)CO)C[C@H]1C	-8	10[16.7 µM]	0	-2	14	-28[16.7 µM]
C/C(N)=C(/C#N)C(=O)COC(=O)c1ccccc1O	.	.	.	.	-5	.
SMILES	rRNA inh HTS	HIV Env fusion	F508del corr	Cneo AK release	INS-1E GSIS act	miR122 inh
O=C(C1CCOCC1)N1CC[C@@H]2[C@@H](CO)Nc3ccc(Br)cc3[C@@H]21	4	.	7	91*	-6	40[16.7 µM]
CO[C@@H]1CN(C)C(=O)c2ccc(NS(C)(=O)=O)cc2OC[C@@H](C)N(C(=O)C2CCCCC2)C[C@H]1C	4	66*[16.7 µM]	1	-66	-4	.
CCOc1ccccc1NC(=O)CSc1ccc(-c2ccco2)nn1	-21	-2	-2	-4	61*	-3
CCN(CC)c1ccc(/C=N/NC(=O)c2cnccn2)cc1	12	i	11*	.	2	.
CCCNc1nc(N2CCCC2)nc(N2CCCC2)n1	-21*	12	3	0	11	-2
CC(C)NC(=O)Nc1ccc2c(c1)C(=O)N([C@H](C)CO)C[C@@H](C)[C@@H](CN(C)C(=O)NC1CCCCC1)OCCCC[C@H](C)O2	0	-10[16.7 µM]	2	1	0	-1[16.7 µM]
CCOc1cccc2sc(N(CCCN(C)C)C(=O)c3ccc(S(=O)(=O)N4CCCCCC4)cc3)nc12	-24*	-11	1	7	-2	2
CN(C)CCCNC(=O)C[C@@H]1CC[C@H]2[C@H](COc3ccc(NC(=O)c4ccccc4F)cc3C(=O)N2C)O1	6	.	0	-2	4	-16[16.7 µM]
COCC(=O)N1C[C@@H](C)[C@@H](OC)CN(C)C(=O)c2ccc(NC(=O)NC(C)C)cc2OC[C@H]1C	2	.	0	71	1	6[16.7 µM]
C=CCc1cccc(/C=N/NC(=O)C(=O)Nc2ccc(C)cc2)c1O	31	-29	-2	.	-9	-4
CCOc1cccc2sc(N(CCCN(C)C)C(=O)c3ccc(S(=O)(=O)N(C)Cc4ccccc4)cc3)nc12	-39*	-44	-2	39	-58	.
COc1ccc(S(=O)(=O)N(C)C[C@H]2Oc3cc(C#CC4CC4)ccc3S(=O)(=O)N([C@H](C)CO)C[C@H]2C)cc1	4	37[16.7 µM]	-1	54	-10	135*[16.7 µM]
CNC(=O)C[C@H]1CC[C@H]2[C@@H](COc3ccc(NC(=O)c4cnccn4)cc3C(=O)N2C)O1	-1	-18[16.7 µM]	-1	1	14	46[16.7 µM]
COc1cc(OC)cc(C(=O)NNC(=O)c2ccccn2)c1	-33	37	2	1	17	-8
Cn1nnnc1Sc1ncnc2scc(-c3ccccc3)c12	7	38	.	0	45*	-2
